Read-outs that look alike come from different tables or passages of the source. Marks after values point to notes of the source that are not given here. One block for each compound: values may come before it.
Legend:
[1] = assay type: in vivo, healthy Japanese male volunteers; conditions: for AUC ratio (period II/period I) / CL/F ratio (period II/period I) / Cmax ratio (period II/period I) / t1/2,z ratio (period II/period I) / tmax difference (period II − period I): APZ + PRX vs APZ alone; for AUC ratio (period II/period I) / CL/F ratio (period II/period I) / Cmax ratio (period II/period I) / t1/2,z ratio (period II/period I): geometric mean ratio; for tmax difference (period II − period I): mean difference
[2] = assay type: in vivo, healthy Japanese male volunteers; conditions: for AUC ratio (period II/period I) / CL/F ratio (period II/period I) / Cmax ratio (period II/period I) / t1/2,z ratio (period II/period I) / tmax difference (period II − period I): APZ + FLV vs APZ alone; for AUC ratio (period II/period I) / CL/F ratio (period II/period I) / Cmax ratio (period II/period I) / t1/2,z ratio (period II/period I): geometric mean ratio; for tmax difference (period II − period I): mean difference
Summary of the method: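 Healthy Japanese men aged 20–40 y (BMI 18.5–25.0), CYP2D6-genotyped from blood DNA; 7 per genotype randomly selected. Period I: 3 mg APZ tablet orally, fasting; 34-day washout. Fluvoxamine pretreatment 6 days, then APZ given at SSRI steady state, fluvoxamine continued 14 days. Heparinized plasma sampled predose to 336 h, stored −20°C; APZ and DAPZ by LC-MS/MS. Mean ± SD; per-subject period II/I GMR.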

CYP2D6 [3] = assay: Calculation of the contribution of CYP2D6 to APZ metabolism; set-up: species or system healthy Japanese male volunteers; conditions: before CYP inhibition
[4] = APZ 3 mg with CYP3A4 inhibitor itraconazole 100 mg; Japanese EM subjects; cited from earlier work
[5] = cited from earlier work
CYP3A4 [6] = system: CYP3A4; set-up: species or system healthy Japanese male volunteers; conditions: FLV 100 mg/day, calculated from APZ CL/F
CYP3A4 [7] = conditions: coadministration of FLV (100 mg q.d.); cited from earlier work
CYP2D6 [8] = conditions: coadministration of FLV (100 mg q.d.); cited from earlier work
[9] = clinical doses of PRX (20–30 mg q.d.); cited from earlier work
[10] = CYP2D6 EM, APZ + PRX 20 mg/day (period II), single oral 3 mg APZ, mean ± SD
[11] = CYP2D6 EM, APZ alone (period I), PRX group, single oral 3 mg APZ, mean ± SD
[12] = CYP2D6 IM, APZ + PRX 20 mg/day (period II), single oral 3 mg APZ, mean ± SD
[13] = CYP2D6 IM, APZ alone (period I), PRX group, single oral 3 mg APZ, mean ± SD
[14] = male, human, plasma, oral, 3 mg
[15] = CYP2D6 EM, APZ + FLV 100 mg/day (period II), single oral 3 mg APZ, mean ± SD
[16] = CYP2D6 EM, APZ alone (period I), FLV group, single oral 3 mg APZ, mean ± SD
[17] = CYP2D6 IM, APZ + FLV 100 mg/day (period II), single oral 3 mg APZ, mean ± SD
[18] = CYP2D6 IM, APZ alone (period I), FLV group, single oral 3 mg APZ, mean ± SD

- decrease in CL/F by coadministration of PRX ([1]; CYP2D6 EM subjects): 58%
- increase in Cmax by coadministration of PRX ([1]; CYP2D6 EM subjects): 39%
- CL/F [1, 10]: 2.22 ± 0.31 L/h
- AUC ratio (period II/period I) ([1]; CYP2D6 EM): 2.40^a
- CL/F ratio (period II/period I) ([1]; CYP2D6 EM): 0.42^a
- Cmax ratio (period II/period I) ([1]; CYP2D6 EM): 1.39^a
- t1/2,z ratio (period II/period I) ([1]; CYP2D6 EM): 1.83^a
- CL/F [1, 11]: 5.42 ± 1.25 L/h
- decrease in CL/F by coadministration of PRX ([1]; CYP2D6 IM subjects): 23%
- CL/F [1, 12]: 1.78 ± 0.20 L/h
- AUC ratio (period II/period I) ([1]; CYP2D6 IM): 1.30^a
- CL/F ratio (period II/period I) ([1]; CYP2D6 IM): 0.77^a
- Cmax ratio (period II/period I) ([1]; CYP2D6 IM): 1.27^a
- t1/2,z ratio (period II/period I) ([1]; CYP2D6 IM): 1.21^a
- CL/F [1, 13]: 2.32 ± 0.33 L/h
- interindividual variability in CL/F ([1]; EM subjects of PRX group, APZ alone): 23 % CV
- interindividual variability in CL/F ([1]; EM subjects, coadministration of PRX): 14 % CV
- interindividual variability in CL/F ([1]; IM subjects of PRX group, APZ alone): 14 % CV
- AUC [1, 14]: 1320 ng·h/mL
- Cmax [1, 14]: 14.5 ± 3.4 ng/mL
- half-life [1, 14]: 107 ± 18.9 h
- tmax ([1]; male, human, plasma, oral, 3 mg, tmax, CYP2D6 IM, APZ alone (period I), PRX group, single oral 3 mg APZ, mean ± SD): 3.3 ± 1.6 h
- tmax ([1]; male, human, plasma, oral, tmax, coadministration of APZ with PRX in period II): ~2 h
- AUC ([1]; male, human, plasma, po, 3 mg): 582 ± 150 ng·h/mL
- Cmax ([1]; male, human, plasma, po, 3 mg): 12.6 ± 2.6 ng/mL
- half-life ([1]; male, human, plasma, po, 3 mg): 60.7 ± 9.2 h
- CL/F [2, 15]: 2.03 ± 0.46 L/h
- AUC ratio (period II/period I) ([2]; CYP2D6 EM): 1.63^a
- CL/F ratio (period II/period I) ([2]; CYP2D6 EM): 0.61^a
- Cmax ratio (period II/period I) ([2]; CYP2D6 EM): 1.39^a
- t1/2,z ratio (period II/period I) ([2]; CYP2D6 EM): 1.44^a
- CL/F [2, 16]: 3.30 ± 0.59 L/h
- decrease in CL/F by coadministration of fluvoxamine ([2]; CYP2D6 EMs): 39%
- CL/F [2, 17]: 1.26 ± 0.35 L/h
- AUC ratio (period II/period I) ([2]; CYP2D6 IM): 1.65^a
- CL/F ratio (period II/period I) ([2]; CYP2D6 IM): 0.60^a
- Cmax ratio (period II/period I) ([2]; CYP2D6 IM): 1.27^a
- t1/2,z ratio (period II/period I) ([2]; CYP2D6 IM): 1.49^a
- tmax difference (period II − period I) ([2]; CYP2D6 IM): 0.00^b h
- CL/F [2, 18]: 2.10 ± 0.69 L/h
- decrease in CL/F by coadministration of fluvoxamine ([2]; CYP2D6 IMs): 40%
- decrease in CL/F in period II (FLV) compared with period I ([2]; both the IM and EM subjects): approximately 40%
- AUC [2, 14]: 1540 ng·h/mL
- Cmax [2, 14]: 15.3 ± 3.4 ng/mL
- half-life [2, 14]: 105 ± 6.8 h
- tmax ([2]; male, human, plasma, oral, 3 mg, tmax, CYP2D6 IM, APZ alone (period I), FLV group, single oral 3 mg APZ, mean ± SD): 3 ± 1.8 h
- AUC ([2]; male, human, plasma, po, 3 mg): 935 ± 173 ng·h/mL
- Cmax ([2]; male, human, plasma, po, 3 mg): 14.7 ± 2.9 ng/mL
- percent contribution of CYP2D6 to total CL/F (metabolic activity) of APZ (CYP2D6 [3]; CYP2D6 EM, FLV coadministration group): 40%
- percent contribution of CYP2D6 to total CL/F (metabolic activity) of APZ (CYP2D6 [3]; CYP2D6 EM, PRX coadministration group): 62%
- percent contribution of CYP2D6 to total CL/F (metabolic activity) of APZ (CYP2D6 [3]; CYP2D6 IM, FLV coadministration group): 18%
- percent contribution of CYP2D6 to total CL/F (metabolic activity) of APZ (CYP2D6 [3]; CYP2D6 IM, PRX coadministration group): 24%
SMILES: O=C1CCc2ccc(OCCCCN3CCN(c4cccc(Cl)c4Cl)CC3)cc2N1 [Aripiprazole, aripiprazole]
- decrease in CL/F [4]: 27%

- Cmax [1, 10]: 0.9 ± 0.1 ng/mL
- tmax [1, 10]: 89.1 ± 38.5 h
- AUC ratio (period II/period I) ([1]; CYP2D6 EM): 1.21
- Cmax ratio (period II/period I) ([1]; CYP2D6 EM): 0.67
- t1/2,z ratio (period II/period I) ([1]; CYP2D6 EM): 1.91
- tmax difference (period II − period I) ([1]; CYP2D6 EM): 37.71 h
- Cmax [1, 11]: 1.3 ± 0.3 ng/mL
- t1/2,z [1, 11]: 86.1 ± 10.7 h
- tmax [1, 11]: 51.4 ± 16.6 h
- Cmax [1, 12]: 0.8 ± 0.1 ng/mL
- tmax [1, 12]: 133.7 ± 27.2 h
- AUC ratio (period II/period I) ([1]; CYP2D6 IM): 0.89
- Cmax ratio (period II/period I) ([1]; CYP2D6 IM): 0.88
- t1/2,z ratio (period II/period I) ([1]; CYP2D6 IM): 0.73
- tmax difference (period II − period I) ([1]; CYP2D6 IM): 30.71 h
- Cmax [1, 13]: 1.0 ± 0.2 ng/mL
- tmax [1, 13]: 103.0 ± 38.7 h
- Cmax [2, 15]: 1.6 ± 0.2 ng/mL
- t1/2,z [2, 15]: 227.8 ± 63.2 h
- tmax [2, 15]: 72.0 ± 0.0 h
- AUC ratio (period II/period I) ([2]; CYP2D6 EM): 2.05^a
- Cmax ratio (period II/period I) ([2]; CYP2D6 EM): 1.23^a
- t1/2,z ratio (period II/period I) ([2]; CYP2D6 EM): 2.00^a
- tmax difference (period II − period I) ([2]; CYP2D6 EM): 12.00^b h
- Cmax [2, 16]: 1.3 ± 0.3 ng/mL
- t1/2,z [2, 16]: 115.0 ± 39.6 h
- tmax [2, 16]: 60.0 ± 13.1 h
- Cmax [2, 17]: 1.2 ± 0.3 ng/mL
- tmax [2, 17]: 157.7 ± 36.3 h
- Cmax ratio (period II/period I) ([2]; CYP2D6 IM): 0.95^a
- tmax difference (period II − period I) ([2]; CYP2D6 IM): 37.71^b h
- Cmax [2, 18]: 1.2 ± 0.3 ng/mL
- tmax [2, 18]: 120.0 ± 41.6 h
SMILES: O=c1ccc2ccc(OCCCCN3CCN(c4cccc(Cl)c4Cl)CC3)cc2[nH]1 [Dehydroaripiprazole, dehydroaripiprazole]
- excretion in urine and feces [5]: almost no

- percent inhibition of CYP3A4 by coadministration of FLV (CYP3A4 [6]; CYP2D6 EM subjects): 64%
- percent inhibition of CYP3A4 by coadministration of FLV (CYP3A4 [6]; CYP2D6 IM subjects): 48%
SMILES: COCCCC/C(=N\OCCN)c1ccc(C(F)(F)F)cc1 [FLV, fluvoxamine]
- increase in blood concentration of CYP3A4 substrates (CYP3A4 [7]): several-fold
- effect on the PK of desipramine and metoprolol (CYP2D6 substrates) (CYP2D6 [8]): without significantly affecting

SMILES: Fc1ccc([C@@H]2CCNC[C@H]2COc2ccc3c(c2)OCO3)cc1 [PRX, paroxetine]
- steady-state blood concentrations [9]: 35 to 43 ng/mL
